Reference: ChEMBL document CHEMBL1833841, “Synthesis and biological evaluation of a novel class of isatin analogs as dual inhibitors of tubulin polymerization and Akt pathway” (Bioorg Med Chem, 2011)
The source made the active and inactive calls. The rule behind the calls is not given here.

Columns and labels:
MCF7 = assay: Cytotoxicity against human MCF7 cells after 48 hrs by MTS assay; assay type: functional, cell-based; conditions: MCF7, 48 h
Procedure, shortened: (§1)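 A549, MCF-7 and UACC903 cells grown in DMEM with 10% FBS at 37°C, 5% CO2. 5×10^3 cells/well were left to adhere 24 h, then treated 48 h with compound (DMSO stock diluted in DMEM, 0.5–50 µM). MTS read at 490 nm and normalized to control. Dose-response fitted as sigmoidal, variable slope. Triplicates from at least two independent experiments.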

HT-29 [1] = assay: Cytotoxicity against human HT-29 cells after 48 hrs by MTS assay; assay type: functional, cell-based; conditions: HT-29, 48 h
Procedure, shortened: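 HT29 cells maintained in RPMI with 10% FBS. 5×10^3 cells/well were left to adhere 24 h, then exposed 48 h to compound (DMSO stock diluted in DMEM, 0.5–50 µM). MTS absorbance at 490 nm normalized to control. IC50 from sigmoidal variable-slope fit. Triplicates, at least two independent experiments.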

UACC-903 = assay: Cytotoxicity against human UACC903 cells after 48 hrs by MTS assay; assay type: functional, cell-based; conditions: UACC-903, 48 h; procedure, shortened: as §1
A549 = assay: Cytotoxicity against human A549 cells after 48 hrs by MTS assay; assay type: functional, cell-based; conditions: A549, 48 h; procedure, shortened: as §1
HT-29 [2] = assay: Induction of apoptosis in human HT-29 cells assessed as dead cells at 2.5 uM after 24 hrs by PE annexin V and 7-Aminoactinomycin D staining-based flow cytometry (reference value: 1.33%); assay type: functional
Procedure, shortened: (§2)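 HT29 cells (RPMI, 10% FBS) treated with 1.25, 2.5 or 5 μM, or DMSO control, for 24 h at 37 °C. Cells then harvested, washed twice in cold PBS and resuspended at 1×10^6 cells/ml in binding buffer. Stained with PE annexin V and 7-AAD for 15 min at RT in the dark, then analysed by flow cytometry. 7-AAD-positive cells counted as dead.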

HT-29 [3] = assay: Inhibition of AKT expression in human HT-29 cells assessed as total AKT level at 1 uM after 24 hrs by Western blotting; assay type: functional, cell-based
Procedure, shortened: (§3)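 HT29 cells treated 24 h with 1 or 2 µM compound or no drug. Lysed in HEPES/NaCl/EDTA/NP40 buffer with phosphatase and protease inhibitors. Protein equalized by Bradford, run on 10% gels, semi-dry transfer to nitrocellulose, blocked in 5% milk. Pan-Akt or phospho-Akt rabbit polyclonal primaries overnight at 4°C, HRP secondaries, chemiluminescence. β-actin loading control.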

HT-29 [4] = assay: Induction of apoptosis in human HT-29 cells assessed as dead cells at 1.25 uM after 24 hrs by PE annexin V and 7-Aminoactinomycin D staining-based flow cytometry (reference value: 1.33%); assay type: functional; procedure, shortened: as §2
HT-29 [5] = assay: Induction of apoptosis in human HT-29 cells assessed as early apoptotic cells at 2.5 uM after 24 hrs by PE annexin V and 7-Aminoactinomycin D staining-based flow cytometry (reference value: 1.37%); assay type: functional
Procedure, shortened: (§4)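 HT29 cells were treated with 1.25–5.0 µM compound or DMSO for 24 h at 37°C, harvested by low-speed centrifugation and washed twice in cold PBS. They were resuspended in binding buffer at 1×10^6 cells/ml, stained with PE annexin V and 7-AAD for 15 min at RT in the dark, and quantified by flow cytometry.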

HT-29 [6] = assay: Induction of apoptosis in human HT-29 cells assessed as viable cells at 1.25 uM after 24 hrs by PE annexin V and 7-Aminoactinomycin D staining-based flow cytometry (reference value: 93.2%); assay type: functional; conditions: HT-29, 24 h, read-out: Activity; procedure, shortened: as §4
Bos taurus = organism: Bos taurus; assay: Inhibition of bovine brain tubulin polymerization at 10 uM after 1 hrs by fluorescence assay
Procedure, shortened: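 Compound at 10 µM final, DMSO as control. Fluorescence (ex 360, em 440 nm) read every 10 s for 1 h at 37°C, duplicate wells.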

HT-29 [7] = assay: Induction of apoptosis in human HT-29 cells assessed as early apoptotic cells at 1.25 uM after 24 hrs by PE annexin V and 7-Aminoactinomycin D staining-based flow cytometry (reference value: 1.37%); assay type: functional; procedure, shortened: as §4
HT-29 [8] = assay: Induction of apoptosis in human HT-29 cells after 24 hrs by PE annexin V and 7-Aminoactinomycin D staining-based flow cytometry; assay type: functional, cell-based; procedure, shortened: as §4
HT-29 [9] = assay: Induction of apoptosis in human HT-29 cells assessed as increase in caspase 3/7 activation after 24 hrs by fluorescence spectrophotometry; assay type: functional, cell-based
Procedure, shortened: (§5)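 HT29 cells seeded at 1×10^4/well and grown 24 h, then treated 24 h with 1.25–5 µM compound or DMSO. Equal volume of Apo-ONE caspase-3/7 reagent added, shaken 30 s, incubated 2 h at RT. Cleaved-substrate fluorescence read at ex 498/em 521 nm, expressed relative to DMSO cells. Means ± SD, triplicate, one representative experiment.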

HT-29 [10] = assay: Induction of apoptosis in human HT-29 cells at 2.5 uM after 24 hrs by PE annexin V and 7-Aminoactinomycin D staining-based flow cytometry; assay type: functional; procedure, shortened: as §2
HT-29 [11] = assay: Induction of apoptosis in human HT-29 cells assessed as early apoptotic cells at 5 uM after 24 hrs by PE annexin V and 7-Aminoactinomycin D staining-based flow cytometry (reference value: 1.37%); assay type: functional; procedure, shortened: as §4
HT-29 [12] = assay: Inhibition of AKT expression in human HT-29 cells assessed as total AKT level at 2 uM after 24 hrs by Western blotting; assay type: functional, cell-based; procedure, shortened: as §3
MEF = assay: Cytotoxicity against mouse MEF cells after 48 hrs by MTS assay; assay type: cell-based
Procedure, shortened: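 Mouse embryonic fibroblasts exposed to compound for 48 h; viability then read by MTS colorimetric assay. IC50 derived from the viability data.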

HT-29 [13] = assay: Induction of apoptosis in human HT-29 cells assessed as viable cells at 5 uM after 24 hrs by PE annexin V and 7-Aminoactinomycin D staining-based flow cytometry (reference value: 93.2%); assay type: functional; conditions: HT-29, 24 h, read-out: Activity; procedure, shortened: as §4
HT-29 [14] = assay: Induction of apoptosis in human HT-29 cells assessed as viable cells at 2.5 uM after 24 hrs by PE annexin V and 7-Aminoactinomycin D staining-based flow cytometry (reference value: 93.2%); assay type: functional; conditions: HT-29, 24 h, read-out: Activity; procedure, shortened: as §4
HT-29 [15] = assay: Induction of apoptosis in human HT-29 cells assessed as late apoptosis or necrotic cells at 5 uM after 24 hrs by PE annexin V and 7-Aminoactinomycin D staining-based flow cytometry (reference value: 4.1%); assay type: functional; procedure, shortened: as §4
HT-29 [16] = assay: Induction of apoptosis in human HT-29 cells assessed as increase in caspase 3/7 activation after 24 hrs by fluorescence spectrophotometry relative to control; assay type: functional; design: concentration or dose not given beside the values; procedure, shortened: as §5
HT-29 [17] = assay: Induction of apoptosis in human HT-29 cells assessed as DNA fragmentation at 5 uM after 48 hrs by TUNEL assay; assay type: functional, cell-based
Procedure, shortened: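 1×10^5 HT29 cells/well grown 24 h in 10% serum medium, then exposed to 5 µM compound. Fragmented DNA stained with ApopTag Red in situ kit, Hoechst nuclear counterstain. Red TUNEL-positive versus blue total nuclei scored by fluorescence microscopy.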

HT-29 [18] = assay: Induction of apoptosis in human HT-29 cells assessed as late apoptosis or necrotic cells at 1.25 uM after 24 hrs by PE annexin V and 7-Aminoactinomycin D staining-based flow cytometry (reference value: 4.1%); assay type: functional; procedure, shortened: as §4
[19] = target: RAC-alpha serine/threonine-protein kinase (Homo sapiens) (UniProt P31749); assay: Inhibition of AKT phosphorylation in human HT-29 cells assessed as p-AKT level at 1 uM after 24 hrs by Western blotting; assay type: cell-based; procedure, shortened: as §3
Chain of RAC-alpha serine/threonine-protein kinase (Homo sapiens) (P31749 whole entry): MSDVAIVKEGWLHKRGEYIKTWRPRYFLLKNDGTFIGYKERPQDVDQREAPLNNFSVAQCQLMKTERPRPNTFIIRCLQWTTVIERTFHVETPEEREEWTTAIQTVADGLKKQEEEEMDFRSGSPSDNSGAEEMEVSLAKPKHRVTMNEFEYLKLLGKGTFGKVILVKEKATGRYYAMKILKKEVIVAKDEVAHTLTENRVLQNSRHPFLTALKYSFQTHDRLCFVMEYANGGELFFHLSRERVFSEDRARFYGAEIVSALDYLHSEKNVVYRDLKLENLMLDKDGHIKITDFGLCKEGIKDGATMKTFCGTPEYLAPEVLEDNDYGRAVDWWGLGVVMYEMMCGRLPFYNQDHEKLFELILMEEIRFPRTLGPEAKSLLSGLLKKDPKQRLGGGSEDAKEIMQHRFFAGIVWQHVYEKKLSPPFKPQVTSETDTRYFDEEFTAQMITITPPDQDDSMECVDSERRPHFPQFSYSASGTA

HT-29 [20] = assay: Induction of apoptosis in human HT-29 cells at 1.25 uM after 24 hrs by PE annexin V and 7-Aminoactinomycin D staining-based flow cytometry; assay type: functional; procedure, shortened: as §2
HT-29 [21] = assay: Induction of apoptosis in human HT-29 cells assessed as dead cells at 5 uM after 24 hrs by PE annexin V and 7-Aminoactinomycin D staining-based flow cytometry (reference value: 1.33%); assay type: functional; procedure, shortened: as §2
HT-29 [22] = assay: Induction of apoptosis in human HT-29 cells at 5 uM after 24 hrs by PE annexin V and 7-Aminoactinomycin D staining-based flow cytometry (reference value: 6.8%); assay type: functional; procedure, shortened: as §2
HT-29 [23] = assay: Induction of apoptosis in human HT-29 cells assessed as late apoptosis or necrotic cells at 2.5 uM after 24 hrs by PE annexin V and 7-Aminoactinomycin D staining-based flow cytometry (reference value: 4.1%); assay type: functional; procedure, shortened: as §4

Row | SMILES | IC50 (MCF7) [µM] | IC50 (HT-29 [1]) [µM] | IC50 (UACC-903) [µM] | IC50 (A549) [µM] | Activity (HT-29 [2]) [%] | inhibition (HT-29 [3]) | Activity (HT-29 [4]) [%] | Activity (HT-29 [5]) [%] | viability at 1.25 µM (HT-29 [6]) [%] | inhibition (Bos taurus) [%] | Activity (HT-29 [7]) [%] | Activity (HT-29 [8]) | Activity (HT-29 [9]) | Activity (HT-29 [10]) [%] | Activity (HT-29 [11]) [%] | inhibition (HT-29 [12]) | viability at 5 µM (HT-29 [13]) [%] | viability at 2.5 µM (HT-29 [14]) [%] | Activity (HT-29 [15]) [%] | fold change (FC) (HT-29 [16]) | further results
1 | N#C[Se]Cc1ccc(CN2C(=O)C(=O)c3cc(Br)cc(Br)c32)cc1 | 1.45 | 2.59 | 12.1 | 2.41 | – | – | – | – | – | – | – | – | – | – | – | – | – | – | – | – | –
2 | N#CSCc1ccc(CN2C(=O)C(=O)c3cc(Br)cc(Br)c32)cc1 | 24.7 | 1.14 | 2.23 | 2.53 | 7.76 | Active | 2.59 | 10.6 | 88.5 | 71 | 4.42 | Dose-dependent effect | Dose-dependent effect | 39.46 | 2.68 | Active | 33.1 | 60.6 | 52.9 | 16 | IC50 (MEF): > 20 µM; Activity (HT-29 [17]): Active; Activity (HT-29 [18]): 4.46%; inhibition [19]: inactive; Activity (HT-29 [20]): 11.47%; Activity (HT-29 [21]): 11.4%; Activity (HT-29 [22]): 66.98%; Activity (HT-29 [23]): 21.1%
3 | N#C[Se]CCCCN1C(=O)C(=O)c2cc(Br)cc(Br)c21 | 1.53 | 2.39 | 9.03 | 3.15 | – | – | – | – | – | – | – | – | – | – | – | – | – | – | – | – | –
4 | N#CSCCCCN1C(=O)C(=O)c2cc(Br)cc(Br)c21 | 22.1 | 2.42 | 2.06 | 5.53 | – | – | – | – | – | – | – | – | – | – | – | – | – | – | – | – | –
5 | O=C1C(=O)N(Cc2ccc(CN=C=S)cc2)c2c(Br)cc(Br)cc21 | 12 | 1.09 | 3.11 | 3.82 | 6.56 | Active | 4.29 | 6.78 | 83.6 | 77 | 3.5 | Dose-dependent effect | Dose-dependent effect | 36.64 | 2.93 | Active | 38.8 | 63.4 | 47.5 | 16 | Activity (HT-29 [18]): 8.59%; inhibition [19]: inactive; Activity (HT-29 [20]): 16.38%; Activity (HT-29 [21]): 10.8%; Activity (HT-29 [22]): 61.23%; Activity (HT-29 [23]): 23.3%
6 | O=C1C(=O)N(CCCCl)c2c(Br)cc(Br)cc21 | 21.5 | 2.57 | 8.57 | 5.27 | – | – | – | – | – | – | – | – | – | – | – | – | – | – | – | – | –
